Measurements as given in ChEMBL document CHEMBL1146641, “Synthesis of 3-O-acyl/3-benzylidene/3-hydrazone/3-hydrazine/17-carboxyacryloyl ester derivatives of betulinic acid as anti-angiogenic agents” (Bioorg Med Chem Lett, 2004).
Converted amounts (≈) assume the structure as drawn.

Columns and labels:
[1] = Ratio of IC50 against HT-29 colon tumor cell line to IC50 of human endothelial ECV304 cell line; assay type: functional
In short: (§1)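 Endothelial selectivity ratio = IC50 on the tumor line / IC50 on ECV304. […] Wells in triplicate, experiments in triplicate, mean IC50 used. Ratio <10 rated low, 10–20 moderate, >20 high.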

[2] = tested on: ECV-304; test: Ratio of IC50 against PA-1 ovary tumor cell line to IC50 of human endothelial ECV304 cell line; assay type: functional, Female gonad; in short: as §1
[3] = Ratio of IC50 against L132 Lung tumor cell line to IC50 of human endothelial ECV304 cell line; assay type: functional; in short: as §1
[4] = Ratio of IC50 against DU145 prostate tumor cell line to IC50 of human endothelial ECV304 cell line; assay type: functional, ECV-304; in short: as §1
[5] = tested on: ECV-304; test: Cytotoxic activity against ECV304 (human endothelial) cell line.; assay type: functional, cell-based
In short: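 1.5 × 10⁴ cells exposed 72 h to compounds in DMSO (final DMSO <0.1%) at 0.5–4 µg/mL, in triplicate wells. Viability read by MTT. Experiment repeated three times; mean IC50 (half-maximal cytotoxicity) reported.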

[6] = tested on: ECV-304; test: Inhibition of tube-like structure formation in ECV304 (human endothelial) cell line.; assay type: functional

Which results are given for `CC(C)[C@@H]1CC[C@]2(C(=O)O)CC[C@]3(C)C(CCC4[C@@]5(C)CCC(NNc6ccccc6)C(C)(C)C5CC[C@]43C)C12` (stereo not given in full)?
ECS ratio [1]: 3.5; ECS ratio [2]: 7; ECS ratio [3]: 1.6; ECS ratio [4]: 19.8; IC50 [5]: 0.5 µg/mL (≈ 0.911 µM)

Which ECS ratio [2] does the source give for `C=C(C)[C@@H]1CC[C@]2(C(=O)O)CC[C@]3(C)[C@H](CC[C@@H]4[C@@]5(C)CC[C@H](O)C(C)(C)[C@@H]5CC[C@]43C)[C@@H]12` [BETULINIC ACID] here?
The ECS ratio was 3.2.

And the ECS ratio [3]?
Its ECS ratio is 1.

What about the ECS ratio [4] of the same molecule?
Its ECS ratio is 2.2.

What about the IC50 [5] of the same molecule?
Its IC50 is 1.2 µg/mL (≈ 2.63 µM).

What does the source list for `C=C(C)[C@@H]1CC[C@]2(C(=O)O)CC[C@]3(C)C(CCC4[C@@]5(C)CC[C@H](OC(=O)c6cccc(C(F)(F)F)c6)C(C)(C)C5CC[C@]43C)C12` (stereo not given in full)?
ECS ratio [1]: >11.1; ECS ratio [2]: >4.4; ECS ratio [3]: 3; ECS ratio [4]: >11.1; IC50 [5]: 0.9 µg/mL (≈ 1.43 µM)

Which results are given for `C=CC(=O)OC(=O)[C@]12CC[C@@H](C(=C)C)C1C1CCC3[C@@]4(C)CC[C@H](O)C(C)(C)C4CC[C@@]3(C)[C@]1(C)CC2` (stereo not given in full)?
ECS ratio [1]: 2.5; ECS ratio [2]: >1; ECS ratio [3]: 0.43; ECS ratio [4]: >2.5; IC50 [5]: 4 µg/mL (≈ 7.83 µM)

What does the source list for `CC(C)[C@@H]1CC[C@]2(C(=O)O)CC[C@]3(C)C(CCC4[C@@]5(C)CC[C@H](OC(=O)c6ccc(F)cc6F)C(C)(C)C5CC[C@]43C)C12` (stereo not given in full)?
ECS ratio [1]: 2.4; ECS ratio [2]: 2.3; ECS ratio [3]: 1.5; ECS ratio [4]: 3.5; IC50 [5]: 0.7 µg/mL (≈ 1.17 µM); Inhibition [6]: 20%

With `C=C(C)[C@@H]1CC[C@]2(C(=O)O)CC[C@]3(C)C(CCC4[C@@]5(C)CC[C@H](OC(=O)Cc6cc(OC)ccc6OC)C(C)(C)C5CC[C@]43C)C12` (stereo not given in full) as the molecule, how does the ECS ratio [1] read?
The ECS ratio was greater than 5.6.

What about the ECS ratio [3] of the same molecule?
Its ECS ratio is 2.5.

What about the ECS ratio [4] of the same molecule?
Its ECS ratio is 0.55.

And the IC50 [5]?
The IC50 was 1.8 µg/mL (≈ 2.84 µM).

With `CC(C)[C@@H]1CC[C@]2(C(=O)O)CC[C@]3(C)C(CCC4[C@@]5(C)CC/C(=N\O)C(C)(C)C5CC[C@]43C)C12` (stereo not given in full) as the molecule, how does the IC50 [5] read?
Its IC50 is less than 4 µg/mL.

What does the source list for `C=CC(=O)OC(=O)[C@]12CC[C@@H](C(C)C)C1C1CCC3[C@@]4(C)CC[C@H](O)C(C)(C)C4CC[C@@]3(C)[C@]1(C)CC2` (stereo not given in full)?
ECS ratio [1]: 5; ECS ratio [2]: 0.75; ECS ratio [3]: 2; ECS ratio [4]: >2; IC50 [5]: 2 µg/mL (≈ 3.9 µM)

For `COc1ccc(NNC2CC[C@@]3(C)C(CC[C@]4(C)C3CCC3C5[C@H](C(C)C)CC[C@]5(C(=O)O)CC[C@]34C)C2(C)C)cc1` (stereo not given in full), which ECS ratio [1] is on record?
The ECS ratio was 0.87.

And the ECS ratio [4]?
The ECS ratio was 21.1.

And the IC50 [5]?
The IC50 was 0.4 µg/mL (≈ 0.691 µM).

For `CC(C)[C@@H]1CC[C@]2(C(=O)O)CC[C@]3(C)C(CCC4[C@@]5(C)CC/C(=N\Nc6ccccc6)C(C)(C)C5CC[C@]43C)C12` (stereo not given in full), which IC50 [5] is on record?
The IC50 was less than 4 µg/mL.

For `COc1ccc(N/N=C2\CC[C@@]3(C)C(CC[C@]4(C)C3CCC3C5[C@H](C(C)C)CC[C@]5(C(=O)O)CC[C@]34C)C2(C)C)cc1` (stereo not given in full), which IC50 [5] is on record?
Its IC50 is less than 4 µg/mL.

With `CC(C)[C@@H]1CC[C@]2(C(=O)O)CC[C@]3(C)C(CCC4[C@@]5(C)CC[C@H](OC(=O)c6cc(F)cc(F)c6)C(C)(C)C5CC[C@]43C)C12` (stereo not given in full) as the molecule, how does the ECS ratio [1] read?
The ECS ratio was greater than 14.3.

What about the ECS ratio [3] of the same molecule?
Its ECS ratio is 1.7.

And the ECS ratio [4]?
Its ECS ratio is 4.5.

And the IC50 [5]?
Its IC50 is 0.7 µg/mL (≈ 1.17 µM).

For `C=C(C)[C@@H]1CC[C@]2(C(=O)O)CC[C@]3(C)C(CCC4[C@@]5(C)CC[C@H](OC(=O)c6ccc(CCCCCCC)cc6)C(C)(C)C5CC[C@]43C)C12` (stereo not given in full), which ECS ratio [1] is on record?
Its ECS ratio is greater than 5.89.

And the ECS ratio [2]?
The ECS ratio was greater than 2.3.

What about the ECS ratio [3] of the same molecule?
The ECS ratio was 4.1.

And the ECS ratio [4]?
The ECS ratio was greater than 5.8.

What about the IC50 [5] of the same molecule?
The IC50 was 1.7 µg/mL (≈ 2.58 µM).

Which IC50 [5] does the source give for `C=C(C)[C@@H]1CC[C@]2(C(=O)O)CC[C@]3(C)[C@H](CC[C@@H]4[C@@]5(C)CCC(=O)C(C)(C)[C@@H]5CC[C@]43C)[C@@H]12` [BETUNOLIC ACID] here?
Its IC50 is less than 4 µg/mL.

Which results are given for `C=C(C)[C@@H]1CC[C@]2(C(=O)O)CC[C@]3(C)C(CCC4[C@@]5(C)CC[C@H](OC(=O)c6ccc(CCCCC)cc6)C(C)(C)C5CC[C@]43C)C12` (stereo not given in full)?
ECS ratio [1]: 1.84; ECS ratio [2]: >2.1; ECS ratio [3]: 3.1; ECS ratio [4]: 1.05; IC50 [5]: 1.9 µg/mL (≈ 3.01 µM)

With `CC(C)[C@@H]1CC[C@]2(C(=O)O)CC[C@]3(C)C(CCC4[C@@]5(C)CCC(/N=C/c6ccc(F)cc6F)C(C)(C)C5CC[C@]43C)C12` (stereo not given in full) as the molecule, how does the ECS ratio [1] read?
Its ECS ratio is 2.04.

What about the ECS ratio [2] of the same molecule?
Its ECS ratio is 0.54.

What about the ECS ratio [3] of the same molecule?
The ECS ratio was 1.4.

What about the ECS ratio [4] of the same molecule?
The ECS ratio was 1.04.

And the IC50 [5]?
Its IC50 is 2.4 µg/mL (≈ 4.12 µM).

What about the Inhibition [6] of the same molecule?
The Inhibition was 48%.

For `CC(C)[C@@H]1CC[C@]2(C(=O)O)CC[C@]3(C)C(CCC4[C@@]5(C)CC[C@H](OC(=O)c6ccccc6C(F)(F)F)C(C)(C)C5CC[C@]43C)C12` (stereo not given in full), which ECS ratio [1] is on record?
The ECS ratio was 3.84.

What about the ECS ratio [2] of the same molecule?
The ECS ratio was greater than 1.53.

And the ECS ratio [3]?
The ECS ratio was 1.5.

And the ECS ratio [4]?
Its ECS ratio is greater than 1.5.

What about the IC50 [5] of the same molecule?
Its IC50 is 2.6 µg/mL (≈ 4.12 µM).

For `C=C(C)[C@@H]1CC[C@]2(C(=O)O)CC[C@]3(C)C(CCC4[C@@]5(C)CC/C(=N\Nc6ccccc6)C(C)(C)C5CC[C@]43C)C12` (stereo not given in full), which ECS ratio [1] is on record?
The ECS ratio was 4.2.

And the ECS ratio [2]?
Its ECS ratio is 2.08.

What about the ECS ratio [3] of the same molecule?
The ECS ratio was 1.9.

What about the ECS ratio [4] of the same molecule?
Its ECS ratio is 2.7.

What about the IC50 [5] of the same molecule?
The IC50 was 2.4 µg/mL (≈ 4.41 µM).

With `CC(C)[C@@H]1CC[C@]2(C(=O)O)CC[C@]3(C)C(CCC4[C@@]5(C)CC[C@H](O)C(C)(C)C5CC[C@]43C)C12` (stereo not given in full) [DIHYDROBETULINIC ACID] as the molecule, how does the IC50 [5] read?
The IC50 was less than 4 µg/mL.

For `CC(C)[C@@H]1CC[C@]2(C(=O)O)CC[C@]3(C)C(CCC4[C@@]5(C)CCC(/N=C/c6ccc(F)c(F)c6)C(C)(C)C5CC[C@]43C)C12` (stereo not given in full), which ECS ratio [1] is on record?
Its ECS ratio is 11.4.

What about the ECS ratio [2] of the same molecule?
The ECS ratio was 3.7.

What about the ECS ratio [3] of the same molecule?
Its ECS ratio is 7.1.

And the ECS ratio [4]?
Its ECS ratio is 6.2.

What about the IC50 [5] of the same molecule?
The IC50 was 0.35 µg/mL (≈ 0.602 µM).

And the Inhibition [6]?
The Inhibition was 32%.

Which IC50 [5] does the source give for `CC(C)[C@@H]1CC[C@]2(C(=O)O)CC[C@]3(C)C(CCC4[C@@]5(C)CCC(N)C(C)(C)C5CC[C@]43C)C12` (stereo not given in full) here?
The IC50 was less than 4 µg/mL.

For `CC(C)[C@@H]1CC[C@]2(C(=O)O)CC[C@]3(C)C(CCC4[C@@]5(C)CCC(=O)C(C)(C)C5CC[C@]43C)C12` (stereo not given in full), which IC50 [5] is on record?
The IC50 was less than 4 µg/mL.
